Test results reported in ChEMBL document CHEMBL1133503 (J Med Chem, 2000).

Legend:
[1] = Concentration of drug required to reduce V-79 cell survival to 50% of controls in a SRB assay; format: functional, cell-based; conditions: Cricetulus griseus, V79
Summary of the method: (§1)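 V-79 cells (about 7 × 10³ per 100 μL) preincubated 24 h, then exposed to drug for 3 h under oxic conditions. Washed 5× with HBSS and grown 48 h more. Fixed with TCA and stained with SRB. Bound dye dissolved in 10 mM Tris, spotted on TLC and read by video densitometry. IC50 is the mean of triplicates in one experiment. Ratio is IC50 of sulfide over sulfoxide or sulfone.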

[2] = Relative cytotoxicity is expressed as the ratio of the IC50 values of the corresponding sulfide to sulfoxide or to sulfone; format: functional, Cricetulus griseus; summary of the method: as §1
[3] = species: Rattus norvegicus; assay: Bioreduction experiment was conducted by incubation of the sulfoxides with rat liver S-9 fractions in anaerobic conditions (N2); format: functional
Summary of the method: (§2)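 Rat liver S-9 fraction incubated with sulfoxide at 37 °C for 30 min with shaking. Aerobic vials were left open to air. Anaerobic vials were purged with N2 for 10 min before the compound was injected. Cofactor was NADPH, benzaldehyde, 2-hydroxypyrimidine or acetaldehyde, or none. Controls were boiled S-9 and S-9 without cofactors. For menadione, S-9 was preincubated aerobically with 1 equiv for 30 min, then benzaldehyde was added. Sulfide or sulfone was measured by HPLC or TLC densitometry.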

[4] = species: Rattus norvegicus; assay: Bioreduction experiment was conducted by incubation of the sulfoxides with rat liver S-9 fractions in anaerobic conditions(N2, without cofactors); format: functional; summary of the method: as §2
[5] = species: Rattus norvegicus; assay: Reduction potential (SCE) determined by differential pulse polarography of the sulfoxides […]; format: functional
[6] = species: Rattus norvegicus; assay: Bioreduction experiment was conducted by incubation of the sulfoxides with rat liver S-9 fractions in anaerobic conditions(N2, benzaldehyde); format: functional; summary of the method: as §2
[7] = species: Rattus norvegicus; assay: Bioreduction experiment was conducted by incubation of the sulfoxides with rat liver S-9 fractions in anaerobic conditions (N2 2-hydroxypyrimidine); format: functional; summary of the method: as §2
[8] = Concentration required to reduce cell survival to 10% of controls using V-79 cells in the clonogenic assay, in aerobic conditions; format: functional; conditions: Cricetulus griseus, V79
Summary of the method: (§3)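 V-79 cells (500 000 per bottle) grown 20 h in MEM with 10% FBS. Hypoxic set gassed 2 h at 37 °C with humidified 95% N2/5% CO2. Drug in ethanol/water or DMF injected through septa. Exposure 3 h under air or hypoxia. Cells trypsinised, counted by trypan blue, 500 plated in triplicate for 6–8 days. Colonies stained with crystal violet, survival relative to solvent control.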

[9] = Hypoxic selectivity expressed as the ratio of IC50 values in air and nitrogen; format: functional
[10] = Concentration required to reduce cell survival to 10% of controls using V-79 cells in the clonogenic assay, in anaerobic conditions (hypoxic conditions); format: functional; conditions: Cricetulus griseus, V79; summary of the method: as §3
[11] = Hypoxia-selective cytotoxicity required to reduce cell survival to 10% of controls using V-79 cells in the clonogenic assay, with air; format: functional; conditions: Cricetulus griseus, V79; summary of the method: as §3
[12] = Hypoxia-selective cytotoxicity required to reduce cell survival to 10% of controls using V-79 cells in the clonogenic assay, with N2; format: functional; conditions: Cricetulus griseus, V79; summary of the method: as §3
[13] = species: Rattus norvegicus; assay: Bioreduction experiment was conducted by incubation of the sulfoxides with rat liver S-9 fractions in anaerobic conditions (N2, without cofactors); format: functional; design: concentration or dose not given beside the values; summary of the method: as §2
[14] = species: Rattus norvegicus; assay: Bioreduction experiment was conducted by incubation of the sulfoxides with rat liver S-9 fractions in anaerobic conditions N2); format: functional; summary of the method: as §2
[15] = species: Rattus norvegicus; assay: Bioreduction experiment was conducted by incubation of the sulfoxides with rat liver S-9 fractions in anaerobic conditions (N2, benzaldehyde); format: functional; design: concentration or dose not given beside the values; summary of the method: as §2
[16] = species: Rattus norvegicus; assay: Bioreduction experiment was conducted by incubation of the sulfoxides with rat liver S-9 fractions in aerobic conditions (N2, 2-hydroxypyrimidine); format: functional; summary of the method: as §2
[17] = species: Rattus norvegicus; assay: Bioreduction experiment was conducted by incubation of the sulfoxides with rat liver S-9 fractions in aerobic conditions (air, without cofactors); format: functional; summary of the method: as §2
[18] = species: Rattus norvegicus; assay: Bioreduction experiment was conducted by incubation of the sulfoxides with rat liver S-9 fractions in aerobic conditions (air, NADPH); format: functional; summary of the method: as §2
[19] = species: Rattus norvegicus; assay: Bioreduction experiment was conducted by incubation of the sulfoxides with rat liver S-9 fractions in aerobic conditions (N2, acetaldehyde); format: functional; summary of the method: as §2
[20] = species: Rattus norvegicus; assay: Bioreduction experiment was conducted by incubation of the sulfoxides with rat liver S-9 fractions in aerobic conditions (N2, menadione); format: functional; summary of the method: as §2
[21] = species: Rattus norvegicus; assay: Bioreduction experiment was conducted by incubation of the sulfoxides with rat liver S-9 fractions in aerobic conditions (N2, NADPH); format: functional; summary of the method: as §2
[22] = species: Rattus norvegicus; assay: Bioreduction experiment was conducted by incubation of the sulfoxides with rat liver S-9 fractions in aerobic conditions (air, control); format: functional; summary of the method: as §2
[23] = species: Rattus norvegicus; assay: Bioreduction experiment was conducted by incubation of the sulfoxides with rat liver S-9 fractions in aerobic conditions (air, benzaldehyde); format: functional; summary of the method: as §2
[24] = species: Rattus norvegicus; assay: Bioreduction experiment was conducted by incubation of the sulfoxides with rat liver S-9 fractions under anaerobic (N2) in the presence of 2-hydroxypyrimidine; format: functional
Summary of the method: (§4)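 Rat liver S-9 incubated with sulfoxide for 30 min at 37 °C, in open vials (air) or in vials purged with N2 for 10 min before dosing. Cofactor was NADPH, NADH, benzaldehyde, 2-hydroxypyrimidine or acetaldehyde. Controls were boiled S-9 or no cofactor. Menadione arm: 30 min aerobic preincubation with 1 equiv, then benzaldehyde. Stopped with CH2Cl2. Sulfide quantified by TLC densitometry as % of sulfoxide. Three experiments, same S-9 batch.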

[25] = species: Rattus norvegicus; assay: Bioreduction experiment was conducted by incubation of the sulfoxides with rat liver S-9 fractions under anaerobic (N2) in the presence of menadione; format: functional; summary of the method: as §4
[26] = species: Rattus norvegicus; assay: Bioreduction experiment was conducted by incubation of the sulfoxides with rat liver S-9 fractions under anaerobic (N2) in the presence of NADH; format: functional; summary of the method: as §4
[27] = species: Rattus norvegicus; assay: Bioreduction experiment was conducted by incubation of the sulfoxides with rat liver S-9 fractions under aerobic(air) in the presence of benzaldehyde; format: functional; summary of the method: as §4
[28] = species: Rattus norvegicus; assay: Bioreduction experiment was conducted by incubation of the sulfoxides with rat liver S-9 fractions under anaerobic (N2) with conditions boiled S-9 fractions; format: functional; summary of the method: as §4
[29] = species: Rattus norvegicus; assay: Bioreduction experiment was conducted by incubation of the sulfoxides with rat liver S-9 fractions under aerobic(air) with conditions boiled S-9 fractions; format: functional; summary of the method: as §4
[30] = species: Rattus norvegicus; assay: Bioreduction experiment was conducted by incubation of the sulfoxides with rat liver S-9 fractions under anaerobic (N2) without cofactors; format: functional; summary of the method: as §4
[31] = species: Rattus norvegicus; assay: Bioreduction experiment was conducted by incubation of the sulfoxides with rat liver S-9 fractions under aerobic(air) in the presence of NADPH; format: functional; summary of the method: as §4
[32] = species: Rattus norvegicus; assay: Bioreduction experiment was conducted by incubation of the sulfoxides with rat liver S-9 fractions under aerobic(air) in the presence of were NADH; format: functional; summary of the method: as §4
[33] = species: Rattus norvegicus; assay: Bioreduction experiment was conducted by incubation of the sulfoxides with rat liver S-9 fractions under anaerobic (N2) in the presence of NADPH; format: functional; summary of the method: as §4
[34] = species: Rattus norvegicus; assay: Bioreduction experiment was conducted by incubation of the sulfoxides with rat liver S-9 fractions under aerobic(air) without cofactors; format: functional; summary of the method: as §4
[35] = species: Rattus norvegicus; assay: Bioreduction experiment was conducted by incubation of the sulfoxides with rat liver S-9 fractions under anaerobic (N2) in the presence of acetaldehyde; format: functional; summary of the method: as §4
[36] = species: Rattus norvegicus; assay: Bioreduction experiment was conducted by incubation of the sulfoxides with rat liver S-9 fractions in aerobic conditions(air, control); format: functional; summary of the method: as §2
[37] = species: Rattus norvegicus; assay: Bioreduction experiment was conducted by incubation of the sulfoxides with rat liver S-9 fractions in aerobic conditions(air, benzaldehyde); format: functional; summary of the method: as §2
[38] = species: Rattus norvegicus; assay: Bioreduction experiment was conducted by incubation of the sulfoxides with rat liver S-9 fractions in aerobic conditions(N2, acetaldehyde); format: functional; summary of the method: as §2
[39] = species: Rattus norvegicus; assay: Bioreduction experiment was conducted by incubation of the sulfoxides with rat liver S-9 fractions in aerobic conditions(air, NADPH); format: functional; summary of the method: as §2
[40] = species: Rattus norvegicus; assay: Bioreduction experiment was conducted by incubation of the sulfoxides with rat liver S-9 fractions in aerobic conditions(N2, NADPH); format: functional; summary of the method: as §2
[41] = species: Rattus norvegicus; assay: Bioreduction experiment was conducted by incubation of the sulfoxides with rat liver S-9 fractions in aerobic conditions(N2, menadione); format: functional; summary of the method: as §2
[42] = species: Rattus norvegicus; assay: Bioreduction experiment was conducted by incubation of the sulfoxides with rat liver S-9 fractions in aerobic conditions(air, without cofactors); format: functional; summary of the method: as §2
[43] = species: Rattus norvegicus; assay: Bioreduction experiment was conducted by incubation of the sulfoxides with rat liver S-9 fractions in aerobic conditions(N2, 2-hydroxypyrimidine); format: functional; summary of the method: as §2

Cl.O=S(=O)(c1ccc(Nc2c3ccccc3nc3ccccc23)cc1)c1ccc(N(CCCl)CCCl)cc1 gave an IC50 [1] of 22.2 µM and a Cytotoxicity [2] of 0.09.

In the case of [O-][s+]1c2ccccc2c2cc(N(CCCl)CCCl)ccc21 (centres undefined), the Bioreduction [3] is reported as 0%, the Bioreduction [4] is reported as 0.46% and the E [5] is reported as 2.03 -V. The Bioreduction [6] was 1.68%, the Bioreduction [7] was 2.02% and the IC90 [8] was 210 µM. For the same compound, the Selectivity [9] was 1.3 and the IC90 [10] was 161 µM.

Work on O=[N+]([O-])c1ccc([S+]([O-])c2ccc(N(CCCl)CCCl)cc2)cc1 (centres undefined) yielded an IC90 [11] of 3680 µM, an IC50 [1] of 21.9 µM and an IC90 [12] of 182 µM. For the same compound, the Cytotoxicity [2] was 0.1 and the Selectivity [9] was 20.

In the case of C[S+]([O-])c1ccccc1 (centres undefined) [METHYLPHENYLSULFOXIDE], the Bioreduction [13] is reported as 0%, the Bioreduction [14] is reported as 0% and the E [5] is reported as 2.4 -V. The Bioreduction [15] was 10.2%.

Compound [O-][S+](c1ccccc1)c1ccccc1 [(PHENYLSULFINYL)BENZENE] has a Bioreduction [16] of 17.4%, a Bioreduction [17] of 0% and a Bioreduction [13] of 0%. It also gave a Bioreduction [18] of 11.6 nmol/mg, a Bioreduction [19] of 6% and a Bioreduction [14] of 0%. The Bioreduction [20] was 0%, the E [5] was 2.3 -V and the Bioreduction [15] was 18%. For the same compound, the Bioreduction [21] was 0%, the Bioreduction [22] was 0% and the Bioreduction [23] was 0%.

Nc1ccc([S+]([O-])c2ccc(N(CCCl)CCCl)cc2)cc1 (centres undefined) gave a Bioreduction [16] of 4.5%, an IC90 [11] of 2800 µM and an IC50 [1] of 30 µM. It also gave a Bioreduction [24] of 8.5%, a Bioreduction [17] of 0% and a Bioreduction [13] of 0%. The Bioreduction [18] was 0 nmol/mg, the Bioreduction [25] was 1.6% and the Bioreduction [26] was 9%. The Bioreduction [27] was 1.05%, the Bioreduction [28] was 0% and the Bioreduction [19] was 4.42%. It also gave a Bioreduction [14] of 0%, an IC90 [12] of 185 µM and a Cytotoxicity [2] of 0.08. It also gave a Bioreduction [29] of 0%, a Bioreduction [30] of 1.75% and a Bioreduction [31] of 16%. The Bioreduction [20] was 0%, the Bioreduction [32] was 9.75% and the E [5] was 2.55 -V. It also gave a Bioreduction [33] of 42.1%, a Bioreduction [15] of 5% and a Bioreduction [21] of 0.37%. It also gave a Selectivity [9] of 15, a Bioreduction [22] of 0% and a Bioreduction [23] of 0%. For the same compound, the Bioreduction [34] was 1.14% and the Bioreduction [35] was 12.92%.

Cl.[O-][S+](c1ccc(Nc2c3ccccc3nc3ccccc23)cc1)c1ccc(N(CCCl)CCCl)cc1 (centres undefined) showed an IC90 [11] of 4950 µM, a Bioreduction [36] of 0% and a Bioreduction [37] of 0%. The IC50 [1] was 26.2 µM, the Bioreduction [3] was 0% and the Bioreduction [4] was 1.29%. For the same compound, the Bioreduction [38] was 1.79%, the IC90 [12] was 180 µM and the Cytotoxicity [2] was 0.07. For the same compound, the Bioreduction [39] was 0%, the E [5] was 2.63 -V and the Bioreduction [6] was 2.28%. It also gave a Selectivity [9] of 27, a Bioreduction [40] of 1.37% and a Bioreduction [41] of 1.07%. It also gave a Bioreduction [42] of 0% and a Bioreduction [43] of 1.34%.

In the case of Nc1ccc(S(=O)(=O)c2ccc(N(CCCl)CCCl)cc2)cc1, the IC50 [1] is reported as 26.9 µM and the Cytotoxicity [2] is reported as 0.09.
